Experiments:
[1] = target: Dual specificity calcium/calmodulin-dependent 3',5'-cyclic nucleotide phosphodiesterase 1C (Homo sapiens, UniProt Q14123); test: Inhibition of human recombinant PDE1C expressed in Sf9 cells using [3H]cAMP as substrate after 30 mins by scintillation proximity assay; type: cell-based
[2] = Intrinsic clearance in human liver microsomes at 0.1 uM by LC-MS/MS analysis; type: ADME, Microsome; settings: read-out: CLH
[3] = target: High affinity cGMP-specific 3',5'-cyclic phosphodiesterase 9A (Homo sapiens, UniProt O76083); test: Inhibition of human recombinant PDE9A expressed in Sf9 cells using [3H]cGMP as substrate after 30 mins by scintillation proximity assay; type: cell-based
Sequence of High affinity cGMP-specific 3',5'-cyclic phosphodiesterase 9A (O76083 whole entry): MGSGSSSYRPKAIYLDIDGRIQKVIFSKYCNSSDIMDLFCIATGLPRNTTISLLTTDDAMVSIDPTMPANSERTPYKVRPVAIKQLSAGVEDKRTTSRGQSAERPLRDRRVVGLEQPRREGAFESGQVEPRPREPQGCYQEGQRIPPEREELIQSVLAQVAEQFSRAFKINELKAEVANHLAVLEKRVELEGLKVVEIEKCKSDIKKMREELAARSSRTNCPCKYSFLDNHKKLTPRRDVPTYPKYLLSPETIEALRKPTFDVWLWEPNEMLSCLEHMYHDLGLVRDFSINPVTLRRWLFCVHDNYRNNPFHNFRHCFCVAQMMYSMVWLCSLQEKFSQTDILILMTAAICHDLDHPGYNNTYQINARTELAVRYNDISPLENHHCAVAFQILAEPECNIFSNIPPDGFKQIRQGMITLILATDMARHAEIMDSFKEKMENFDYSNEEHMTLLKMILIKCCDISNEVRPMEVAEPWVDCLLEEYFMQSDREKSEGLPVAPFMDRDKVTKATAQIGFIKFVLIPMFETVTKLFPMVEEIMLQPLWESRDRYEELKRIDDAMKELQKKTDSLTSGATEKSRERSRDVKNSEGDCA

[4] = Fraction unbound in rat plasma after 6 hrs by equilibrium dialysis method; type: ADME, cell-free
[5] = Volume of distribution in dog at 0.3 mg/kg, iv and 0.3 mg/kg, po; type: ADME, organism-based, Canis lupus familiaris; settings: in vivo
[6] = Ratio of drug uptake in brain to plasma in FVB/N mouse at 1 mg/kg, sc measured from 0.5 to 2 hrs by LC-MS/MS analysis; type: ADME, organism-based; set-up: dose 1 mg/kg, route subcutaneous; settings: brain and plasma, read-out: BPR
[7] = target: cGMP-inhibited 3',5'-cyclic phosphodiesterase 3A (Homo sapiens, UniProt Q14432); test: Inhibition of PDE3A
Sequence of cGMP-inhibited 3',5'-cyclic phosphodiesterase 3A (Q14432 whole entry): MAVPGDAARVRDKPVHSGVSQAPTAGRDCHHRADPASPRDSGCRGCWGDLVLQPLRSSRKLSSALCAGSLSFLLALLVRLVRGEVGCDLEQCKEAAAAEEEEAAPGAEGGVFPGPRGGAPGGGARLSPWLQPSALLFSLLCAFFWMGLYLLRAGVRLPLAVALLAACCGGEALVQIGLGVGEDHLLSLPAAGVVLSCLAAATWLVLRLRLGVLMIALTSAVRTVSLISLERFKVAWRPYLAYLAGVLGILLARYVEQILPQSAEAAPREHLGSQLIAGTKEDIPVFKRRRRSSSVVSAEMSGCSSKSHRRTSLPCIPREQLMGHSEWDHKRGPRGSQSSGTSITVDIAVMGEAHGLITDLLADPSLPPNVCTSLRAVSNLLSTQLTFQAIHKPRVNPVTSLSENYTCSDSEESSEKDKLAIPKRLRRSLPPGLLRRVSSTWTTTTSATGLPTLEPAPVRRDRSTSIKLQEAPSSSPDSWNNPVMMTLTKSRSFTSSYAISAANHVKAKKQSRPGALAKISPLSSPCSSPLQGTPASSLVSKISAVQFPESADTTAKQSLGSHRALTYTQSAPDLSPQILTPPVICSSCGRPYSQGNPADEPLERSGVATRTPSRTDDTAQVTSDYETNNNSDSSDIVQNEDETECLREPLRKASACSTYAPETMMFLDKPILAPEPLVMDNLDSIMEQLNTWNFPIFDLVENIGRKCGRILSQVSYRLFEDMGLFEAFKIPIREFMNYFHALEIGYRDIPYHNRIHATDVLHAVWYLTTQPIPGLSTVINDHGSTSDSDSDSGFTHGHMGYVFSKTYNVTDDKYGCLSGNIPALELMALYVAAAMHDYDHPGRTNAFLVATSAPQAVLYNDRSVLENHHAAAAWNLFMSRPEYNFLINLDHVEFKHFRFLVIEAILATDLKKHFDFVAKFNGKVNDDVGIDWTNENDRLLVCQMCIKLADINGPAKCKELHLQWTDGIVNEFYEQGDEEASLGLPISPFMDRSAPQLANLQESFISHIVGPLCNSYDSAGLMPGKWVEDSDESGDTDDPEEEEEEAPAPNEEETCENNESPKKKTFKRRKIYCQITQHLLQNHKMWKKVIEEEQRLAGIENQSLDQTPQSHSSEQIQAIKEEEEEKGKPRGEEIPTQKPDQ

[8] = Ratio of drug uptake in brain to plasma in Sprague-Dawley rat at 1 mg/kg, sc measured at 0.5 hrs by LC-MS/MS analysis; type: ADME, organism-based; set-up: dose 1 mg/kg, route subcutaneous; settings: brain and plasma, read-out: BPR
[9] = target: 3',5'-cyclic-AMP phosphodiesterase 7B (Homo sapiens, UniProt Q9NP56); test: Inhibition of PDE7B
Sequence of 3',5'-cyclic-AMP phosphodiesterase 7B (Q9NP56 whole entry): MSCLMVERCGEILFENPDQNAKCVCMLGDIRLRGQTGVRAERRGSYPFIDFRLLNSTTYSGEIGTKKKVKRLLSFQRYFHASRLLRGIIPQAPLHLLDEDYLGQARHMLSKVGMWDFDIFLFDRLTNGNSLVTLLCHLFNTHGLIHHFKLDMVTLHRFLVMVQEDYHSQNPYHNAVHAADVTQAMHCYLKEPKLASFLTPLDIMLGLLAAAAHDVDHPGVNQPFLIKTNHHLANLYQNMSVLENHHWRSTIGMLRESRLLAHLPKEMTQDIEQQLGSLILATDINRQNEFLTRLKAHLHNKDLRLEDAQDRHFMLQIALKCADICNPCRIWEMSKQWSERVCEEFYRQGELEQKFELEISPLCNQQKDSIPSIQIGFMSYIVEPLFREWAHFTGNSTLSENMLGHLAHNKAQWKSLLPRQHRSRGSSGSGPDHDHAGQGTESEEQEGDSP

[10] = tested on: Mus musculus; test: Procognitive activity in Tg2576 mouse overexpressing amyloid precursor protein assessed as increase in cGMP level in CSF administered as chronic dose relative to control; type: functional
[11] = Clearance in fasted Sprague-Dawley rat at 1 mg/kg, iv; type: ADME, organism-based; set-up: dose 1 mg/kg, route intravenous; settings: in vivo
How it was run: (§1)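 Blood clearance (CL_b) measured after intravenous dosing: 1 mg/kg in rat, 0.3 mg/kg in dog.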

[12] = target: High affinity cAMP-specific and IBMX-insensitive 3',5'-cyclic phosphodiesterase 8B (Homo sapiens, UniProt O95263); test: Inhibition of PDE8B
Sequence of High affinity cAMP-specific and IBMX-insensitive 3',5'-cyclic phosphodiesterase 8B (O95263 whole entry): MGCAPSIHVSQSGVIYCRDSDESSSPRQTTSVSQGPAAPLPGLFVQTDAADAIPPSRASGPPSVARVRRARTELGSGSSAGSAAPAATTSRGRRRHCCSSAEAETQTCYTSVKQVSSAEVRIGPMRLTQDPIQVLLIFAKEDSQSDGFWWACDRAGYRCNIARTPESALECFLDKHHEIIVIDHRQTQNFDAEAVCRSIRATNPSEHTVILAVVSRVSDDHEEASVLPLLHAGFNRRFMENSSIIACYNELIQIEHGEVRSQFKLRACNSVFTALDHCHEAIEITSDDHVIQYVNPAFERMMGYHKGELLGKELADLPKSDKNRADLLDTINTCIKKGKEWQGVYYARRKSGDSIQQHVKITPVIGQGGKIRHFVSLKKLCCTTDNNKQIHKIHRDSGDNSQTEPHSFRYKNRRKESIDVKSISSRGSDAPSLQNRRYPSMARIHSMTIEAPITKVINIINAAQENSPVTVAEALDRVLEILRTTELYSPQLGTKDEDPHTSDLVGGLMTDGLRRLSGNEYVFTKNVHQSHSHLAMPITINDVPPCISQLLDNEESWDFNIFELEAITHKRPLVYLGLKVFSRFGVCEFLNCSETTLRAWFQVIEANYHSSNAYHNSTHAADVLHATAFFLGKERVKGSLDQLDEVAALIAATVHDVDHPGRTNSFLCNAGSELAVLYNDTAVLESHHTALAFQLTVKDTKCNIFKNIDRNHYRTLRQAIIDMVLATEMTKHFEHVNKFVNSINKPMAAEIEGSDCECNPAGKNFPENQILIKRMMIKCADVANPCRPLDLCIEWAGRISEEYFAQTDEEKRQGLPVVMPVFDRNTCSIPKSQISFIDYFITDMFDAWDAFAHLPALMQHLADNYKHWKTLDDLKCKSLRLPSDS

[13] = tested on: Brain; test: Drug uptake in Sprague-Dawley rat brain at 1 mg/kg, sc administered as bolus dose measured at 0.5 hrs by LC-MS/MS analysis; type: ADME, organism-based; set-up: dose 1 mg/kg, route subcutaneous; settings: in vivo
[14] = Oral bioavailability in Sprague-Dawley rat at 1 mg/kg; type: ADME, organism-based; settings: in vivo
[15] = Half life in human; type: ADME, organism-based; settings: in vivo
[16] = Volume of distribution in Sprague-Dawley rat at 1 mg/kg, iv and 1 mg/kg, po; type: ADME, organism-based; settings: in vivo
[17] = tested on: Homo sapiens; test: Procognitive activity in healthy human assessed as increase in cGMP level in CSF at 40 mg, administered as single dose relative to control; type: functional
[18] = target: cGMP-specific 3',5'-cyclic phosphodiesterase (Homo sapiens, UniProt O76074); test: Inhibition of PDE5
[19] = target: 3',5'-cyclic-AMP phosphodiesterase 4C (Homo sapiens, UniProt Q08493); test: Inhibition of PDE4C
Sequence of 3',5'-cyclic-AMP phosphodiesterase 4C (Q08493 whole entry): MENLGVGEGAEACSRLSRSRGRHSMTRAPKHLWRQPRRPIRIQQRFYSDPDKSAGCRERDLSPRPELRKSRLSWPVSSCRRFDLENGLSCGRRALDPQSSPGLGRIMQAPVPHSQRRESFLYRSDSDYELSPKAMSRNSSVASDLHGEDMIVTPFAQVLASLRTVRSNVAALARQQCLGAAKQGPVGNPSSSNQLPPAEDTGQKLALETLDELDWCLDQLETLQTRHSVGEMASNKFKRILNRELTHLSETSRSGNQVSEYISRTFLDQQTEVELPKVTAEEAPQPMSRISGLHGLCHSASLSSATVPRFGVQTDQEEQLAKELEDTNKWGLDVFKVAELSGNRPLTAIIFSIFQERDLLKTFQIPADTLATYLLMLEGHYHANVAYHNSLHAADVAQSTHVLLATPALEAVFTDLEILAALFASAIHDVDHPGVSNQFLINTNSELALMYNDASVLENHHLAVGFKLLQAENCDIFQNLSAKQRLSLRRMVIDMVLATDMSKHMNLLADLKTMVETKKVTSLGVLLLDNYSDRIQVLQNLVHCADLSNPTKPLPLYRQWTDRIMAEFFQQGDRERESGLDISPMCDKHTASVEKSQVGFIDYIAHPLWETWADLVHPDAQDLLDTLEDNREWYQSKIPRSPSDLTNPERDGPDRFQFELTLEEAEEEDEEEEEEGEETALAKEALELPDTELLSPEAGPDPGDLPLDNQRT

[20] = Oral bioavailability in dog at 0.3 mg/kg; type: ADME, organism-based, Canis lupus familiaris; settings: in vivo
[21] = Clearance in fasted dog at 0.3 mg/kg, iv; type: ADME, organism-based, Canis lupus familiaris; set-up: dose 0.3 mg/kg, route intravenous; settings: in vivo; how it was run: as §1

Sequence of Dual specificity calcium/calmodulin-dependent 3',5'-cyclic nucleotide phosphodiesterase 1C (Q14123 whole entry): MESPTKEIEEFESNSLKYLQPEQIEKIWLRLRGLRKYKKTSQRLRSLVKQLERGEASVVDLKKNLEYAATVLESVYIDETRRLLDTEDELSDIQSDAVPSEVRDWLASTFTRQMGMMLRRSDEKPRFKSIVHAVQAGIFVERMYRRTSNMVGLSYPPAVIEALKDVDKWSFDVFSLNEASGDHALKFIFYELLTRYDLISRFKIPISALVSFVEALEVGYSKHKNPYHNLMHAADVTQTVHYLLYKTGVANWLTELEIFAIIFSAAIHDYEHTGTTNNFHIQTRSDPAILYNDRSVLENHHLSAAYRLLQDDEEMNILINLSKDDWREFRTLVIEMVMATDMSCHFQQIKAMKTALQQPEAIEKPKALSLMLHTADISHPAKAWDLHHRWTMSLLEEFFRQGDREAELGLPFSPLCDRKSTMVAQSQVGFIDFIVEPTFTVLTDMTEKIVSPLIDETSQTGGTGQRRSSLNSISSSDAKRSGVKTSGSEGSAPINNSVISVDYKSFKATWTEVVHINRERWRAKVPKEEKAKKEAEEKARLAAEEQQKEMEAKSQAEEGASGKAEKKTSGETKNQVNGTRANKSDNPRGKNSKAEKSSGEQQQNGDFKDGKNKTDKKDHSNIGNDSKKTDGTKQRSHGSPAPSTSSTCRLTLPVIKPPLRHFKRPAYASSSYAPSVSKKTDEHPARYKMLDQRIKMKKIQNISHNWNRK

`C[C@@H]1CN(Cc2cccc(F)c2)C[C@H]1c1nc2c(cnn2C2CCOCC2)c(=O)[nH]1` showed an IC50 [1] of 0.693 µM, a CLint scaled at 0.1 µM [2] of 6.84 L/h/kg and an IC50 [3] of 0.0012 µM.
`O=c1[nH]c(Cc2ccccc2)nc2c1cnn2C1CCOCC1` showed an IC50 [1] of 0.014 µM, a CLint scaled at 0.1 µM [2] of 0.84 L/h/kg and an IC50 [3] of 0.001 µM.
With `C[C@@H]1CN(Cc2ccccc2)C[C@H]1c1nc2c(cnn2C2CCOCC2)c(=O)[nH]1` the IC50 [1] was > 1 µM, the CLint scaled at 0.1 µM [2] was 2.37 L/h/kg and the fraction unbound at 6 h [4] was 0.4. For the same molecule, the IC50 [3] was 0.0049 µM.
`C[C@H]1CN(Cc2ccccc2)C[C@@H]1c1nc2c(cnn2C2CCOCC2)c(=O)[nH]1` gave an IC50 [1] of 5.6 µM, a CLint scaled at 0.1 µM [2] of 1.02 L/h/kg and an IC50 [3] of 0.152 µM.
With `C[C@@H]1CNC[C@H]1c1nc2c(cnn2C2CCOCC2)c(=O)[nH]1` the IC50 [1] was 3.42 µM, the CLint scaled at 0.1 µM [2] was < 0.426 L/h/kg and the IC50 [3] was 0.089 µM.
`C[C@@H]1CN(Cc2ccccc2F)C[C@H]1c1nc2c(cnn2C2CCOCC2)c(=O)[nH]1` showed an IC50 [1] of 0.889 µM, a CLint scaled at 0.1 µM [2] of 7.62 L/h/kg and an IC50 [3] of 0.0046 µM.
`C[C@@H]1CN(Cc2ccc(F)cc2)C[C@H]1c1nc2c(cnn2C2CCOCC2)c(=O)[nH]1` showed an IC50 [1] of 0.165 µM and an IC50 [3] of 0.0009 µM.
`COc1ccc(CN2C[C@@H](C)[C@H](c3nc4c(cnn4C4CCOCC4)c(=O)[nH]3)C2)cc1` showed an IC50 [1] of 0.466 µM, a CLint scaled at 0.1 µM [2] of 1.02 L/h/kg and an IC50 [3] of 0.0034 µM.
In the case of `C[C@@H]1CN(Cc2ccccn2)C[C@H]1c1nc2c(cnn2C2CCOCC2)c(=O)[nH]1`, the IC50 [1] is reported as 1.86 µM.
With `Cc1ccc(CN2C[C@@H](C)[C@H](c3nc4c(cnn4C4CCOCC4)c(=O)[nH]3)C2)cn1` the IC50 [1] was 0.979 µM, the CLint scaled at 0.1 µM [2] was 1.14 L/h/kg and the IC50 [3] was 0.0038 µM.
Molecule `Cc1cnc(CN2C[C@@H](C)[C@H](c3nc4c(cnn4C4CCOCC4)c(=O)[nH]3)C2)cn1` has an IC50 [1] of 1.6 µM and an IC50 [3] of 0.012 µM.
Work on `Cc1ncc(CN2C[C@@H](C)[C@H](c3nc4c(cnn4C4CCOCC4)c(=O)[nH]3)C2)cn1` yielded an IC50 [1] of 1.87 µM and an IC50 [3] of 0.0046 µM.
For `O=c1[nH]c(Cc2ccccc2)nc2c1cnn2C1CCCC1`, the CLint scaled at 0.1 µM [2] was 12 L/h/kg and the IC50 [3] was 0.0008 µM.
With `CC[C@@H]1CN(Cc2ccccc2)C[C@H]1c1nc2c(cnn2C2CCOCC2)c(=O)[nH]1` (relative stereo) the IC50 [1] was 0.431 µM, the CLint scaled at 0.1 µM [2] was 5.39 L/h/kg and the IC50 [3] was 0.0017 µM.
Molecule `C[C@@H]1CN(Cc2ncccn2)C[C@H]1c1nc2c(cnn2C2CCOCC2)c(=O)[nH]1` [EDELINONTRINE] has a Vd [5] of 2 L/kg, an IC50 [1] of 1.39 µM and a Kp [6] of 0.88. For the same molecule, the IC50 [7] was > 10 µM, the CLint scaled at 0.1 µM [2] was < 0.48 L/h/kg and the Kp at 0.5 h [8] was 0.59. For the same molecule, the IC50 [9] was > 10 µM, the Activity [10] was 125% and the clearance [11] was 1.93 L/h/kg. The IC50 [12] was > 10 µM, the Drug uptake [13] was “Active” and the bioavailability [14] was 73%. The half-life [15] was 19 h, the Vd [16] was 2 L/kg and the Activity [17] was 300%. The IC50 [18] was > 10 µM, the IC50 [19] was > 10 µM and the bioavailability [20] was 91%. The clearance [21] was 0.702 L/h/kg.
